Shown are actives, neighbours in structure and some others; about 2.3% of the full set was active somewhere.
N-glyco inh: blocks N-linked glycosylation in D54 reporter cells; reporter increase, % at 12.5 µM; D54 ERlucT glycosylation luciferase reporter, 24 h; percent of 100 nM tunicamycin response; AID 588692; 360,000 compounds, 0.23% hits;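 active = mean luciferase reporter signal, scaled so untreated is 0 and the glycosylation-blocking control 100, at or above a set limit in every replicate; inconclusive = mean reaches the limit but not every replicate does; inactive = mean below the limit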;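 also: luciferase carries N-glycosylation sites so blocking glycosylation raises the light; 0% = median of neutral control wells and 100% = median of 100 nM tunicamycin wells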
PAX8 reporter: lowers PAX8-driven luciferase in RMG-I cells. RMG-I TPO-luciferase reporter, SteadyGlo, 24 h. inhibition, % at 12.6 µM. 360,000 compounds, 1.2% hits;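 active = mean replicate inhibition at least 60% with every replicate also reaching 60%; inconclusive = only one of the two criteria is met; inactive = mean below 60% and not all replicates reaching 60%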;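 also: luciferase light reporting Pax8 driven TPO promoter activity; plate controls were median of neutral control wells for no effect and mitoxantrone controls for full effect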
Arr AP2 block: inhibitors of human beta-arrestin and AP2 interaction | FITC-arrestin peptide / GST-AP2 beads, flow cytometry; AP2 beta2 appendage carries R879A mutation | inhibition, % at 10 µM | 340,000 compounds, 0.31% hits | AID 504490;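 active = inhibition above a set limit, near 3 SD of compounds lacking own fluorescence, cut at about 54% in these data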;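 also: plate controls were DMSO wells for no effect and 5 µM unlabelled arrestin peptide for full effect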
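System: GST-AP2 R879A glutathione beads | Also added: FITC-arrestin peptide, 50 nM | Times: 12 min plus 1 h, RT | Signal: Bead flow cytometry, FITC channel | Buffer or medium: PBS with 0.05% Tween 20 and 0.1% BSA | Read-out basis: Percent drop in bead-associated FITC signal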
Rtt109 Vps75: blocks Candida albicans Rtt109/Vps75 acetyltransferase activity; purified Rtt109/Vps75, ThioGlo CoA-SH fluorescence, 4 h; 330,000 compounds, 0.16% hits; AID 540336; Q5AAJ8; inhibition, % at 34.9 µM;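 active = inhibition of at least 50% in every replicate; inconclusive = best replicate reaches 50% inhibition but some replicates fall short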
Target sequence (Q5AAJ8 whole entry, looked up): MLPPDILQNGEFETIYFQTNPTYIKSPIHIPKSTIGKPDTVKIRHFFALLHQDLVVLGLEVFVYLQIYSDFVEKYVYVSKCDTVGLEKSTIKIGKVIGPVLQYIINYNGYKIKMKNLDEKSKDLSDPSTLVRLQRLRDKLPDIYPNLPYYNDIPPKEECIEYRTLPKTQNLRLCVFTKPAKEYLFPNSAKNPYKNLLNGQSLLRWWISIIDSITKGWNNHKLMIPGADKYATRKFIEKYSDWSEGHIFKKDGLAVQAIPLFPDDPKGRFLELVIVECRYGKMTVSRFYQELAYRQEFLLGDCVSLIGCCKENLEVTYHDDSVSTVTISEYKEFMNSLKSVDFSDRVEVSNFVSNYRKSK
PfHsp90 yeast 2: growth inhibition of yeast expressing Plasmodium Hsp90; S. cerevisiae expressing PfHsp90, BacTiter-Glo ATP, 48 h; yeast lacking PDR1 and PDR3 efflux regulators; 310,000 compounds, 0.32% hits; AID 504621; inhibition, % at 9.4 µM;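 active = every replicate shows inhibition above about 80%, whatever the replicate mean, limit read from the data; inconclusive = mean inhibition reaches the set limit but some replicate falls short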;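 also: 0% = DMSO neutral controls and 100% = 20 µM radicicol positive controls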
HIV Env fusion: HIV envelope-mediated fusion inhibition | HeLa-JRFL Env/CEM21 cell fusion, luciferase | 360,000 compounds, 1.1% hits | inhibition, % at 12.3 µM;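 active = mean replicate inhibition score of at least 50 and every replicate individually at or above 50; inconclusive = only one of the two criteria met; inactive = mean below 50 and not all replicates reaching 50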;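 also: 0% = plate neutral controls and 100% = maraviroc near 300 nM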
* hit, by the source's call; ? = inconclusive; . = not tested or not shown; ! = not active in a repeat; [ ] = another dose, or the depositor's remark.

SMILES	N-glyco inh	PAX8 reporter	Arr AP2 block	Rtt109 Vps75	PfHsp90 yeast 2	HIV Env fusion
COc1ccc(C(=O)c2ccc(Cl)c([N+](=O)[O-])c2)cc1	1	108*	17	14	-11	-18
C[C@H](CO)N1C[C@H](C)[C@H](CN(C)C(=O)CCC(F)(F)F)OCCCC[C@H](C)Oc2ccc(NC(=O)Nc3ccccc3)cc2C1=O	.	-25	.	.	.	-8[16.7 µM]
COc1ccc(C)cc1NC(=O)c1cc(C2CC2)nc2c1c(C)nn2C1CCS(=O)(=O)C1 (centres undefined)	0	4	-8	4	-5	.
OCc1ccc(O)c2ncccc12	-12	.	6	1	12	.
C[C@@H]1CN([C@@H](C)CO)C(=O)Cc2cc(NC(=O)Nc3ccc(F)cc3)ccc2O[C@H]1CN(C)Cc1ccc(C(F)(F)F)cc1	.	.	.	.	.	69*[16.7 µM]
Cc1ccc(C(=O)Sc2cccccc2=O)cc1	-21	43	31	-6	104*	20
CCN(CC(=O)Nc1cccc(OC)c1)c1ncnc2sc(C)c(C)c12	-2	8	0	5	0	58*
COc1ccc(C2NC(=O)C(C#N)=C(S)N2c2ccc(C)cc2)cc1OC (centres undefined)	0	9	17	24	-3	24
C[C@@H]1CN([C@H](C)CO)C(=O)c2cc(NS(=O)(=O)c3ccc(Cl)cc3)ccc2O[C@@H](C)CCCCO[C@H]1CN(C)S(=O)(=O)c1ccc(Cl)cc1	.	95*	.	.	.	-62[16.7 µM]
O=[N+]([O-])c1ccc(O)c(/C=N/Nc2ccccn2)c1	-13	71*	19	2	111*	-27
Cn1c(NCc2c(O)ccc3ccccc23)nc2ccccc21	-11	.	7	21	.	71*
COc1ccc(CN(C(=O)Cc2c[nH]c3ccccc23)C(C(=O)NC2CCCCC2)c2ccc(C)o2)cc1 (centres undefined)	-8	.	-7	-4	-27	109*
Cc1ccc(S(=O)(=O)Nc2cccc3c2O[C@H](CN(C)Cc2ccc4c(c2)OCO4)[C@@H](C)CN([C@H](C)CO)C3=O)cc1	.	7	.	.	.	-68[16.7 µM]
CCOc1ccc(NC2c3ccccc3C(=O)N2Cc2ccco2)cc1 (centres undefined)	-3	19	-2	-3	1	74*
COC(=O)C1=C(C)N(Cc2cccc(C(F)(F)F)c2)C(=NCc2ccc3c(c2)OCO3)NC1c1ccc(Cl)cc1 (centres undefined)	.	25	.	.	.	63*
COc1ccccc1-c1cc(C(=O)N/N=C/c2sccc2C)c2ccccc2n1	-9	.	-8	-10	7	.
COc1ccc(CNC(=O)C[C@@H]2CC[C@@H]3[C@H](COc4ccc(NC(=O)C(C)C)cc4C(=O)N3C)O2)cc1	.	-11	.	.	.	-12[16.7 µM]
C[C@@H]1CCCCO[C@@H](CN(C)S(C)(=O)=O)[C@H](C)CN([C@H](C)CO)C(=O)c2cc(NC(=O)Nc3ccc(C(F)(F)F)cc3)ccc2O1	.	8	.	.	.	-6[16.7 µM]
COc1ccc(S(=O)(=O)Nc2ccc3c(c2)CC(=O)N([C@H](C)CO)C[C@H](C)[C@H](CN(C)S(=O)(=O)c2ccc(Cl)cc2)O3)cc1	.	-7	.	.	.	73*[16.7 µM]
COc1ccc(CN2C(=O)c3cccnc3C2=O)cc1S(=O)(=O)N1CC(C)Oc2ccccc21 (centres undefined)	1	2	23	14	-8	3
C[C@H]1CN([C@@H](C)CO)C(=O)c2cc(NC(=O)Nc3ccc(F)cc3)ccc2O[C@H]1CN(C)S(=O)(=O)c1ccc(F)cc1	.	.	.	.	.	12[16.7 µM]
CS(=O)(=O)c1ccc(Sc2nc3ccccc3[nH]2)c([N+](=O)[O-])c1	0	8	28	28	17	24
CC(C)c1c(O)ccc2c1CC[C@H]1C(C)(C)CCC[C@]21C	-6	-9	-2	12	113*	12
O=C(CCl)N=c1sccn1Cc1cccc2ccccc12	0	111*	-4	2	-19	66*
C[C@H]1CN([C@@H](C)CO)C(=O)c2cccc(NS(C)(=O)=O)c2O[C@H]1CN(C)CC1CC1	.	0	.	.	.	10[16.7 µM]
SMILES	N-glyco inh	PAX8 reporter	Arr AP2 block	Rtt109 Vps75	PfHsp90 yeast 2	HIV Env fusion
C[C@H](CO)N1C[C@H](C)[C@H](CN(C)C(=O)Cc2ccncc2)Oc2ncc(C3=CCCCC3)cc2C1=O	.	16	.	.	.	5[16.7 µM]
c1ccc(-c2n[nH]c(-c3ccccc3)c2-c2nc3ccccc3[nH]2)cc1	31*	24	9	-10	69	14
COc1ccc(S(=O)(=O)N(C)C[C@H]2Oc3ccc(NS(=O)(=O)c4ccc(C)cc4)cc3C(=O)N([C@H](C)CO)C[C@H]2C)cc1	.	-11	.	.	.	.
COc1ccccc1N(CC(=O)Nc1ccc(S(=O)(=O)N2CCOCC2)cc1)S(C)(=O)=O	-1	10	1	9	11	14
COc1cc(Cl)c(S(=O)(=O)N2CCCC2)cc1Cl	-1	-4	20	-2	21	-16
CC(C)CC#Cc1ccc2c(c1)O[C@@H](CN(C)S(=O)(=O)c1ccc(F)cc1)[C@@H](C)CN([C@H](C)CO)S2(=O)=O	.	55	.	.	.	62*[16.7 µM]
COc1ccc(NC(=O)Nc2ccc3c(c2)C(=O)N([C@@H](C)CO)C[C@@H](C)[C@H](CN(C)Cc2ccccc2)O3)cc1	.	-12	.	.	.	-17[16.7 µM]
O=C(CN1C(=O)c2ccccc2S1(=O)=O)c1ccc(O)c(O)c1	-11	-4	10	3	6	23
Cc1ccc(/C=N/Nc2ccc(C(=O)O)cc2)s1	-19	75*	48	21	-1	64*
Cc1csc(NC(=O)CSc2nsc(SCC(=O)Nc3nc(C)cs3)c2C#N)n1	-10	.	8	8	2	-216
COc1cccc(Nc2ncccc2C(=O)NCc2ccccc2)c1	1	.	-6	0	3	.
COc1ccc2c(c1)C(C)=CC(C)(C)N2S(=O)(=O)c1ccc(NC(C)=O)cc1	17	64*	3	1	-8	-69
C[C@H](CO)N1C[C@H](C)[C@H](CN(C)S(=O)(=O)c2cccs2)OCCCC[C@H](C)Oc2ccc(NC(=O)CCC(F)(F)F)cc2C1=O	.	14	.	.	.	5[16.7 µM]
CCOC(=O)c1ccc(NC(=O)Cn2ncc(Cl)c(Cl)c2=O)cc1	-2	95*	.	-5	-15	-196
Nc1ccc(S(=O)(=O)Nc2cnc3c(Cl)cccc3n2)cc1	11	80*	11	-2	-22	.
COc1cc2c(cc1OC)C(c1c(Cl)cccc1Cl)=NCC2	-2	23	.	.	.	60*
Cc1noc(C)c1NC(=O)N(C)C[C@@H]1Oc2cc(C#CCC3CCCC3)ccc2S(=O)(=O)N([C@H](C)CO)C[C@@H]1C	.	27	.	.	.	.

Assay outcomes as filed in PubChem.
